Measurements published in the M2OR odorant receptor database.

Columns and labels:
Details in all cases: stereoisomer not certain
[1] = biological target: T1, UniProt E9PXN3
T1 sequence (whole entry): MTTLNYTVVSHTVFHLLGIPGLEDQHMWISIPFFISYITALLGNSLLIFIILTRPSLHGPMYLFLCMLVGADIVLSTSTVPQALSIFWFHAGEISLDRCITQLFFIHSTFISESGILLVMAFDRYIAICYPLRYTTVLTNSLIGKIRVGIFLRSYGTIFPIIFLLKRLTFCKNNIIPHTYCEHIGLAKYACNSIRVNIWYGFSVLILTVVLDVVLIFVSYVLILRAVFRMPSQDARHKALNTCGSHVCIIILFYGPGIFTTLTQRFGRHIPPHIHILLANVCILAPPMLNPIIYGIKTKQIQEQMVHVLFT
Procedure, shortened: (§1)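 Transient luciferase assays in mammalian cell lines were common, though methods varied by source. The values come from published papers and their supplementary material, with extra details from the original authors when needed. Responsive refers to a measured signal the original authors judged statistically different from baseline, and non-responsive (inactive) to the remainder.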

[2] = biological target: T2, UniProt E9PZ66
T2 sequence (whole entry): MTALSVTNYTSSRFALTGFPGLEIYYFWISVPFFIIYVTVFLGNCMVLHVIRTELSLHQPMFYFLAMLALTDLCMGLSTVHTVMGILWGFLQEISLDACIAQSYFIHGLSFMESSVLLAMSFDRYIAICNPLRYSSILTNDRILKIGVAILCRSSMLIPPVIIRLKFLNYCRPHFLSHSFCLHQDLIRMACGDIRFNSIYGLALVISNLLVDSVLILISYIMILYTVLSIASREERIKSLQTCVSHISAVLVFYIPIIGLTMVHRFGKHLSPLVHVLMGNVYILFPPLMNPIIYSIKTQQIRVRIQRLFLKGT
Procedure, shortened: as §1

[3] = biological target: T3, UniProt E9Q4X7
T3 sequence (whole entry): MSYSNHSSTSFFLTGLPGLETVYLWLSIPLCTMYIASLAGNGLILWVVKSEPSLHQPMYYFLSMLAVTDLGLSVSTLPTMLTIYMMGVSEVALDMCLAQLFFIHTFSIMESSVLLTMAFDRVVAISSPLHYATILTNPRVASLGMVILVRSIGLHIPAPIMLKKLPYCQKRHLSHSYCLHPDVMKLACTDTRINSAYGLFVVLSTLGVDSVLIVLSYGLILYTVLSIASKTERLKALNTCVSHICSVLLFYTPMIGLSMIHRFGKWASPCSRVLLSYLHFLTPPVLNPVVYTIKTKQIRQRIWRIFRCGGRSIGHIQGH
Procedure, shortened: as §1

[4] = biological target: T4, UniProt E9Q546
T4 sequence (whole entry): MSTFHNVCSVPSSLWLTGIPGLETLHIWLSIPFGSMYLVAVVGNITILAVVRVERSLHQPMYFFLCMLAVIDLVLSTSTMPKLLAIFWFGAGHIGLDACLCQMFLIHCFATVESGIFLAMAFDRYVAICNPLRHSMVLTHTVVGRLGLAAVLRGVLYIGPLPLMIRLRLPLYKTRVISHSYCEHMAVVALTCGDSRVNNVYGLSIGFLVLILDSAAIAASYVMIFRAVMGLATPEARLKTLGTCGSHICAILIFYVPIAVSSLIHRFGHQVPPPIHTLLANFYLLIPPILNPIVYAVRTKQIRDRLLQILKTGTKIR
Procedure, shortened: as §1

[5] = biological target: T5, UniProt E9Q6Z7
T5 sequence (whole entry): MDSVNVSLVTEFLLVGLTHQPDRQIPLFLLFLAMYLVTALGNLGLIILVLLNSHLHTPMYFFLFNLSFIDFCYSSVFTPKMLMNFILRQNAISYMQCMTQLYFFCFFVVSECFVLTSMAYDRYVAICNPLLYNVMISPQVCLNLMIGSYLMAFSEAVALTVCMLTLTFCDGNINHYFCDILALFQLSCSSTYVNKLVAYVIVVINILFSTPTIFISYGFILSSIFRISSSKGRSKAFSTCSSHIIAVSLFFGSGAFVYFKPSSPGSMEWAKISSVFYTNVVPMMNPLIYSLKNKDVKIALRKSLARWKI
Procedure, shortened: as §1

[6] = biological target: T6, UniProt K7N609
T6 sequence (whole entry): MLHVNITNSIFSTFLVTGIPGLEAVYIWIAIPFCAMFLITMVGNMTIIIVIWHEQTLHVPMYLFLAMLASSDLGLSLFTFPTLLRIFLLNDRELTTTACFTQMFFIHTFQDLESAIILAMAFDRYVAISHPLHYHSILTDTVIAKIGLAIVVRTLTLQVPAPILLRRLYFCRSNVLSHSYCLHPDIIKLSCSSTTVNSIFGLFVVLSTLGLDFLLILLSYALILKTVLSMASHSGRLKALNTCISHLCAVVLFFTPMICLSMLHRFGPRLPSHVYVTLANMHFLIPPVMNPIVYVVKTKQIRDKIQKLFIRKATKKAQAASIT
Procedure, shortened: as §1

Measured: odorant receptor agonist call;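 also: active if original authors judged signal statistically different from baseline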

CCCCOC(=O)CCC
inactive: [1]

CCSSCC
inactive: [2] | [3] | [4] | [5]

CCCCCCCCCC=CC=O
inactive: [2] | [3] | [4] | [5]

CCCCC=O
inactive: [1] | [2] | [3] | [4] | [5]

CCCC(C)=O
inactive: [1] | [4] | [6]

O=C(O)CCCCCBr
inactive: [1] | [2] | [3] | [4] | [5]

CC(C)=C1CCC(C)CC1=O (stereo not given)
inactive: [2] | [3] | [4] | [5]

CCCCCCCCCCCO
inactive: [1] | [2] | [3] | [4] | [5]

CCCCCCCCO
inactive: [1] | [2] | [3] | [4] | [5] | [6]

O=C(O)C1CCC1
inactive: [2] | [3] | [4] | [5]

Cc1ccccc1OC(=O)C(C)C
inactive: [2] | [3] | [4] | [5]

CCCCCCCCCO
inactive: [1] | [2] | [3] | [4] | [5] | [6]

CCCCCCCCOC=O
inactive: [2] | [3] | [4] | [5]

Cc1ccc(C(C)C)cc1
inactive: [2] | [3] | [4] | [5]

CC(=O)OC1(C)CCC23CC1C(C)(C)C2CCC3C (stereo not given)
inactive: [2] | [3] | [4] | [5]

CCCCC(=O)O
inactive: [1] | [3] | [4] | [5] | [6]
active: [2]

CC1(C)CC(=O)CC(=O)C1
inactive: [2] | [3] | [4] | [5]

CCCCCCO
inactive: [1] | [2] | [3] | [4] | [5] | [6]

C=C(C)C1CC=C(C)CC1 (stereo not given)
inactive: [2] | [3] | [4] | [5]

CCc1ccccc1O
inactive: [2] | [3] | [4] | [5]

CC1CCC(C(C)C)C(=O)C1 (stereo not given)
inactive: [2] | [3] | [4] | [5]

CNc1ccccc1C(=O)OC
inactive: [2] | [3] | [4] | [5]

CCc1ccc(O)cc1
inactive: [2] | [3] | [4] | [5]

CCCCCCCCCCCC(=O)O
active: [1]

CCOC(=O)C(C)CC (stereo not given)
inactive: [2] | [3] | [4] | [5]

CCCCCCC(=O)OCCCC
inactive: [2] | [3] | [4] | [5]

CCCCCCCCCCOC(C)=O
inactive: [2] | [3] | [4] | [5]

CSSSC
inactive: [2] | [3] | [4] | [5]

CCCCCC(C)O (stereo not given)
inactive: [2] | [3] | [4] | [5]

C=C(C)C1CCC2(C)OC2C1 (stereo not given)
inactive: [2] | [3] | [4] | [5]

O=C([O-])CCCCCCCC(=O)[O-].[H+].[H+]
inactive: [1] | [2] | [3] | [4] | [5]

CCCCCCCO
inactive: [1] | [2] | [3] | [4] | [5] | [6]

Cc1ccc(C(C)C)c(O)c1
inactive: [2] | [3] | [4] | [5]

CCCCCC=CCCC=O
active: [3]
inactive: [2] | [4] | [5]

COc1nccnc1C
inactive: [2] | [3] | [4] | [5]

Cc1ccc2c(c1)OCC(=O)CO2
inactive: [2] | [3] | [4] | [5]

OCCCCCCCCCO
inactive: [2] | [3] | [4] | [5]

CC=C(C)C=O
inactive: [2] | [3] | [4] | [5]

CC(=O)C1(C)CC2=C(CCCC2(C)C)CC1C (stereo not given)
inactive: [2] | [3] | [4] | [5]

CC(C)=CCCC(C)=CCOC(=O)C(C)C
inactive: [2] | [3] | [4] | [5]

C=C1C2CCC(C2)C1(C)C (stereo not given)
inactive: [2] | [3] | [4] | [5]

CCOC(=O)CC(C)C
inactive: [2] | [3] | [4] | [5]

CCCC(C)C(=O)OCC (stereo not given)
inactive: [2] | [3] | [4] | [5]

CCCCCCC(C=O)=Cc1ccccc1
inactive: [2] | [3] | [4] | [5]

OCC=Cc1ccccc1
inactive: [2] | [3] | [4] | [5]

CC=Cc1ccc(OC)cc1
inactive: [2] | [3] | [4] | [5]

CC(=O)OCCc1ccccc1
inactive: [2] | [3] | [4] | [5]

CCCO
inactive: [2] | [3] | [4] | [5]

O=C(O)CCCCCCCCC(=O)O
inactive: [2] | [3] | [4] | [5]

C=CC(=C)CCC=C(C)CCC=C(C)C
inactive: [2] | [3] | [4] | [5]

CCCCCC(=Cc1ccccc1)C(OC)OC
inactive: [2] | [3] | [4] | [5]

C1CCOC1
inactive: [2] | [3] | [4] | [5]

CCC=CCCC=CC=O
inactive: [2] | [3] | [4] | [5]

CSSCc1ccco1
inactive: [2] | [3] | [4] | [5]

C=CC(=C)CCC=C(C)C
inactive: [2] | [3] | [4] | [5]

CC=CC(=O)C1=C(C)CCCC1(C)C
inactive: [2] | [3] | [4] | [5]

CC(=O)OCc1ccc2c(c1)OCO2
inactive: [2] | [3] | [4] | [5]
